The record followed here is the M2OR odorant receptor database.
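Further: active if original authors judged signal statistically different from baseline.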

The test addresses T1, OR1A2 (Homo sapiens) (UniProt Q9Y585).
T1 sequence (whole entry): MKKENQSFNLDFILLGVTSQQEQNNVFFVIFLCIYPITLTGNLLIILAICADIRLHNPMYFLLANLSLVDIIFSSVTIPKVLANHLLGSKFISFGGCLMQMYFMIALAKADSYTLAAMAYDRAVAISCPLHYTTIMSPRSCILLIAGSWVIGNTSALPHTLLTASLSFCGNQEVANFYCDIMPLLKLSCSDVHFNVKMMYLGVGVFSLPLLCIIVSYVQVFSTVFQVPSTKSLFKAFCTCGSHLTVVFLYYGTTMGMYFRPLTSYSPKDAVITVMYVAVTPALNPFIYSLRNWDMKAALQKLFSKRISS
The following applies: stereoisomer not certain. In a few lines: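 Transient luciferase assays in mammalian cell lines were common, though methods varied by source. The values come from published papers and their supplementary material, with extra details from the original authors when needed. Responsive refers to a measured signal the original authors judged statistically different from baseline, and non-responsive (inactive) to the remainder.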
On to `O=C([O-])CCC(=O)[O-].[H+].[H+]`, for which the “odorant receptor agonist call” value was “inactive”.
Turning to `CCCCCCCO`, the “odorant receptor agonist call” value was “inactive”.
Take `CC1CCC(C(C)C)C(=O)C1` (stereo not drawn): the “odorant receptor agonist call” value was “inactive”.
Under `CCCCCC=CC=CC=O` stands “active”; under `CCC=CCCC=CC=O`, “inactive”; under `CCCCCCCC(=O)[O-].[H+]`, “inactive”.
Consider `CC(C)=CCCC(C)=CCCC(C)=CCO`, for which the “odorant receptor agonist call” value is “inactive”.
On to `COc1nccnc1CC(C)C`, for which the “odorant receptor agonist call” value is “inactive”.
For `COc1ccccc1`, the “odorant receptor agonist call” value was “inactive”.
On to `C=CC(C)=CCC=C(C)CCC=C(C)C`, for which the “odorant receptor agonist call” value was “inactive”.
Then `COc1nccnc1C(C)C`, with “inactive”; and `CCc1nccnc1CC`, with “inactive”; and `CCC(C)c1nccnc1OC` (stereo not drawn), with “inactive”.
Consider `CCCCS`, for which the “odorant receptor agonist call” value is “inactive”.
On to `CCc1ncc(C)nc1CC`, for which the “odorant receptor agonist call” value is “inactive”.
With `CC=CC(=O)C1=C(C)C=CCC1(C)C`, the “odorant receptor agonist call” value was “inactive”.
For the compound `CCCCCCC=CC=O`, the “odorant receptor agonist call” value was “inactive”.
Consider `CCC=CCCCCCC=O`, for which the “odorant receptor agonist call” value is “active”.
`CC(=O)C=CC1C(C)=CCCC1(C)C` (stereo not drawn): the “odorant receptor agonist call” value was “active”.
Take `CC=CC(=O)C1=C(C)CCCC1(C)C`: the “odorant receptor agonist call” value is “inactive”.
`CCCCCC=O`: the “odorant receptor agonist call” value is “inactive”.
Turning to `CCCCCCO`, the “odorant receptor agonist call” value is “inactive”.
`CCCCC(=O)O`: the “odorant receptor agonist call” value is “inactive”.
`CCCCCCCCO`: the “odorant receptor agonist call” value was “active”.
In the case of `CSCCCO`, the “odorant receptor agonist call” value was “inactive”.
Under `CCCCC=CC=CC=O` stands “inactive”; under `CCc1cnccn1`, “inactive”; under `O=C([O-])CCCCC(=O)[O-].[H+].[H+]`, “inactive”.
